Columns and labels:
[1] = biological target: High affinity 3',5'-cyclic-AMP phosphodiesterase 7A (Homo sapiens, UniProt Q13946); assay: Inhibition of human recombinant PDE7A1 expressed in baculovirus infected insect Sf21 cells after 30 mins by scintillation proximity assay
Procedure, shortened: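 Full-length human recombinant PDE7A1 produced in baculovirus-infected Sf21 cells. SPA read-out with [3H]-cAMP at 20 nM in 80 mM Tris/10 mM MgSO4, pH 7.4. Reaction run 30 min at 37 °C before bead addition and scintillation counting. Background measured without enzyme. IC50 derived.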

[2] = biological target: 3',5'-cyclic-AMP phosphodiesterase 4A (Homo sapiens, UniProt P27815); assay: Inhibition of human recombinant PDE4A4 expressed in baculovirus infected insect Sf21 cells after 30 mins by scintillation proximity assay
Sequence of 3',5'-cyclic-AMP phosphodiesterase 4A (P27815 whole entry): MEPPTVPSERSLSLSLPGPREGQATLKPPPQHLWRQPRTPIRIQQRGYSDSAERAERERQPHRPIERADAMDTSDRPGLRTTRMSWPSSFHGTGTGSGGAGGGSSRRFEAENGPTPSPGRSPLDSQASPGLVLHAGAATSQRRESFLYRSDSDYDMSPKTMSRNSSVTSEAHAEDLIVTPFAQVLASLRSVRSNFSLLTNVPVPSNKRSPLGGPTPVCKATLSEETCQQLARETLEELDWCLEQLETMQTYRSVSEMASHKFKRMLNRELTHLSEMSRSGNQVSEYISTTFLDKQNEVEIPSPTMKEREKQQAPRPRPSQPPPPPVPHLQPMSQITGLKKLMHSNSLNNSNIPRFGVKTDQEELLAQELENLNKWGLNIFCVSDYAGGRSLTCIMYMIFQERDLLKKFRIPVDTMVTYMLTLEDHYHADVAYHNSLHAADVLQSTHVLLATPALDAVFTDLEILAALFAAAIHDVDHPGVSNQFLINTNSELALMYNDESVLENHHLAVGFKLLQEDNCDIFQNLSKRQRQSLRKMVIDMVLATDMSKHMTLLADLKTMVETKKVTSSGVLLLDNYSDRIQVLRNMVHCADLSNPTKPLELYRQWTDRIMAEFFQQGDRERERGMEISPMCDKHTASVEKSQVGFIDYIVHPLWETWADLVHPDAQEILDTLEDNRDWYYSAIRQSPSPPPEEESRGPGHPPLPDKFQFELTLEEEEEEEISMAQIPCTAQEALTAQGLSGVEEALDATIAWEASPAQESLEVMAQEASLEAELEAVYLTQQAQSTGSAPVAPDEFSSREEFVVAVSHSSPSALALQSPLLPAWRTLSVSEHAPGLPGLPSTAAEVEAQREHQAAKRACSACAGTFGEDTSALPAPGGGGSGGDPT
Procedure, shortened: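 Full-length human recombinant enzyme expressed in baculovirus-infected Sf21 cells. Scintillation proximity assay with 500 nM [3H]-cAMP substrate in 80 mM Tris/10 mM MgSO4, pH 7.4. Incubated 30 min at 37 °C, then SPA beads added and plates counted. Background taken in presence of 10 µM rolipram. IC50 reported.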

Sequence of High affinity 3',5'-cyclic-AMP phosphodiesterase 7A (Q13946 whole entry): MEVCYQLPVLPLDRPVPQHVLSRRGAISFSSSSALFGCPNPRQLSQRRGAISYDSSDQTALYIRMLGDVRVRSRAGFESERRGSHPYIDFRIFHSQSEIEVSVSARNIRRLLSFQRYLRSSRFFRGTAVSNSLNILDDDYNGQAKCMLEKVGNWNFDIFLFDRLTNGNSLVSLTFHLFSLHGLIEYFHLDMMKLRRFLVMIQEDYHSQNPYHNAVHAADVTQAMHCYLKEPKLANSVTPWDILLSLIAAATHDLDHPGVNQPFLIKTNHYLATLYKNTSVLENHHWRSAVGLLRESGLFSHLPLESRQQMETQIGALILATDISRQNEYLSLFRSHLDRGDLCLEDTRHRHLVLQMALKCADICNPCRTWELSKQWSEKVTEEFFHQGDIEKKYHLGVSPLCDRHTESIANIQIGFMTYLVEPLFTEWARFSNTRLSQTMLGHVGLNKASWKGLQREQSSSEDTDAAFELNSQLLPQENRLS

SMILES	IC50 [1] [µM]	IC50 [2] [µM]
O=C(Nc1ccccc1)c1cn(Cc2c(F)cccc2F)c2ccc(=O)[nH]c2c1=O	0.094	1.33
O=C(Nc1ccc(N2CCOCC2)cc1)c1cn(Cc2c(Cl)cccc2Cl)c2ccc(=O)[nH]c2c1=O	0.165	> 1
COc1ccc2c(n1)c(=O)c(C(=O)Nc1ccc(N3CCOCC3)cc1)cn2Cc1c(F)cccc1F	> 5	> 5
CC(=O)Nc1ccc(NC(=O)c2cn(Cc3c(F)cccc3F)c3ccc(=O)[nH]c3c2=O)cc1	0.024	0.362
CSc1ccc(NC(=O)c2cn(Cc3c(F)cccc3F)c3ccc(=O)[nH]c3c2=O)cc1	0.086	> 1
O=C(Nc1ccc(S(=O)(=O)Nc2nccs2)cc1)c1cn(Cc2c(F)cccc2Cl)c2ccc(=O)[nH]c2c1=O	0.032	0.274
COc1cc(NC(=O)c2cn(Cc3ccc(F)cc3Cl)c3ccc(=O)[nH]c3c2=O)cc(OC)c1OC	0.192	> 1
CNC(=O)c1ccc(NC(=O)c2cn(Cc3c(F)cccc3F)c3ccc(=O)[nH]c3c2=O)cc1	0.029	0.56
COc1cc(NC(=O)c2cn(Cc3ccccc3Br)c3ccc(=O)[nH]c3c2=O)cc(OC)c1OC	> 1	> 1
O=C(NCc1ccncc1)c1ccc(NC(=O)c2cn(Cc3c(F)cccc3F)c3ccc(=O)[nH]c3c2=O)cc1	0.02	0.43
O=C(Nc1ccc(C(=O)N2CCOCC2)cc1)c1cn(Cc2c(F)cccc2F)c2ccc(=O)[nH]c2c1=O	0.188	1.06
CNc1ccc(NC(=O)c2cn(Cc3c(F)cccc3F)c3ccc(=O)[nH]c3c2=O)cc1	0.082	0.994
O=C(Nc1ccc(N2CCOCC2)cc1)c1cn(Cc2ccccc2Cl)c2ccc(=O)[nH]c2c1=O	0.767	> 1
O=C(Nc1ccc(N2CCOCC2)cc1)c1cn(Cc2cc(F)cc(F)c2)c2ccc(=O)[nH]c2c1=O	> 1	> 1

More lines, now with the values ahead:

IC50 [1] [µM]	IC50 [2] [µM]	SMILES
0.3	> 1	O=C(Nc1ccc(C(F)(F)F)cc1)c1cn(Cc2c(F)cccc2F)c2ccc(=O)[nH]c2c1=O
2.38	> 5	O=C(Nc1ccc(N2CCOCC2)cc1)c1cn(Cc2ccc(F)cc2)c2ccc(=O)[nH]c2c1=O
1.07	> 1	N#Cc1cccc(NC(=O)c2cn(Cc3c(F)cccc3F)c3ccc(=O)[nH]c3c2=O)c1
0.049	0.201	NC(=O)c1ccc(NC(=O)c2cn(Cc3c(F)cccc3F)c3ccc(=O)[nH]c3c2=O)cc1
0.179	> 1	O=C(Nc1ccc(F)cc1)c1cn(Cc2c(F)cccc2F)c2ccc(=O)[nH]c2c1=O
0.025	0.481	O=C(Nc1ccc(S(=O)(=O)Nc2nccs2)cc1)c1cn(Cc2c(F)cccc2F)c2ccc(=O)[nH]c2c1=O
0.2	1.52	O=C(O)c1ccc(NC(=O)c2cn(Cc3c(F)cccc3F)c3ccc(=O)[nH]c3c2=O)cc1
0.317	3.56	O=C(Nc1ccc(N2CCOCC2)cc1)c1cn(Cc2c(F)c(F)cc(F)c2F)c2ccc(=O)[nH]c2c1=O
0.823	0.379	O=C(Nc1ccc(N2CCOCC2)cc1)c1cn(Cc2c(F)cccc2F)c2cccnc2c1=O
0.033	> 1	COc1cc(NC(=O)c2cn(Cc3c(F)cccc3Cl)c3ccc(=O)[nH]c3c2=O)cc(OC)c1OC
0.071	0.568	O=C(Nc1ccc(OC(F)F)cc1)c1cn(Cc2c(F)cccc2F)c2ccc(=O)[nH]c2c1=O
0.712	> 1	O=C(Nc1ccc(N2CCOCC2)cc1)c1cn(Cc2ccccc2)c2ccc(=O)[nH]c2c1=O
0.868	> 1	COc1cc(NC(=O)c2cn(Cc3ccc(F)cc3)c3ccc(=O)[nH]c3c2=O)cc(OC)c1OC
0.088	0.979	COc1cc(NC(=O)c2cn(Cc3c(Cl)cccc3Cl)c3ccc(=O)[nH]c3c2=O)cc(OC)c1OC
0.022	0.506	O=C(Nc1ccc(N2CCOCC2)cc1)c1cn(Cc2c(F)cccc2F)c2ccc(=O)[nH]c2c1=O

Reference: ChEMBL document CHEMBL1909601, “Synthesis and structure-activity relationship studies of dihydronaphthyridinediones as a novel structural class of potent and selective PDE7 inhibitors” (Bioorg Med Chem Lett, 2011)
